B1: tRNA (parent)
chain: GUUCCGUUGGCGUAAUGGUAACGCGUCUCCCUCCUAAGGAGAAGACUGCGGGUUCGAGUCCCGUACGGAACG

Fewer inactive variants are shown than the library holds.

The series covers variants of B1. Put plainly: yeast fitness relative to wild type (ratio to wild type); higher = fitter; tRNA-Arg(CCU), competitive growth, 37 C, YPD. The method in brief:
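The tRNA-Arg(CCU) gene variants were made by chemical synthesis with a 3% per-site mutation rate at 69 sites and inserted at the native genomic locus of Saccharomyces cerevisiae. After pooling, the strains were competed in YPD at 37°C for 24 hours in six parallel replicates. Gene amplicons from the start population and each end population were read by 100-nucleotide paired-end sequencing, and Darwinian fitness relative to wild type was taken from genotype frequency changes. Genotypes needed ≥ 100 starting reads, and estimates < 0.5 were set to 0.5.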
As for C5U A14G C24U U28C, the yeast fitness is not above 0.5. On to C5G U35G A43G C49U G63A A65U, for which the yeast fitness is not above 0.5. C5U A20G C22G C29A A45U: the yeast fitness worked out at 0.563. The same measure for C5U C11G A14G C29G: not above 0.5. Consider C5U A20C G39C G58A, for which the yeast fitness is not above 0.5. The same measure for C5U A14U C29U C46G: not above 0.5; for C5U C11A A14G A42G C49U U64A: not above 0.5. Regarding C5U A14C G41C A43C, the yeast fitness is not above 0.5.

As to C5G U26C C30U C49U, the yeast fitness is not above 0.5.

As to C5U C11A A14C C33G, the yeast fitness was not above 0.5. Take C5U A14U G17C A36U: the yeast fitness was not above 0.5. As to C5U C11U C29U C30G A70C, the yeast fitness was not above 0.5. The same measure for C5U A14C A21C: 0.552; for C5U A14G G67A: 0.642; for C5U A42U: 0.838.

Consider C5U C11A A45G, for which the yeast fitness stood at 0.537.

As for C5U A14C A70U, the yeast fitness is not above 0.5. Turning to C5G U35A, the yeast fitness amounted to 0.615. With C5U A37C C61U, the yeast fitness amounted to 0.627. Turning to C5U A37C C61G, the yeast fitness is not above 0.5. The same measure for C5G U53G A65G: not above 0.5; for C5G U47A G58A: 0.567; for C5U A21U U53A A57U C60A G68C: not above 0.5.

Turning to C5U A15U C30G C33G A40G A43U, the yeast fitness is not above 0.5. Regarding C5G U13G C22G C29G A40U U54C C61G, the yeast fitness turned out to be 0.567. With C5U A21U C33U G50A, the yeast fitness stood at 0.65. The result for C5G U13C U35C reads not above 0.5. As to C5U C11U C60U A69U, the yeast fitness is 0.538. C5G U26C A42G A57G C61U: the yeast fitness is not above 0.5. For the variant C5U A36U C49G, the yeast fitness is not above 0.5. For the variant C5U A20U C30G C66U, the yeast fitness is not above 0.5. Regarding C5U A15U C31U A43U C49U, the yeast fitness was not above 0.5. For C5U A42G G51C G56A, the yeast fitness stood at 0.698. Consider C5U A21U U28C C30G A70U, for which the yeast fitness was not above 0.5.

In the case of C5G U7G U32C, the yeast fitness came to 0.604.

With C5U A21G G44C A57U C62U, the yeast fitness is not above 0.5. Turning to C5G U8C A15G G18C C62U, the yeast fitness was not above 0.5. With C5U C22G C24A A57C, the yeast fitness was not above 0.5.

With C5G U26C G51C A57U, the yeast fitness was not above 0.5. As to C5U A20U U28G U32G C34G, the yeast fitness is not above 0.5. Take C5G U7G C33G A70U: the yeast fitness was not above 0.5. For C5U A14C G63A, the yeast fitness was not above 0.5. For the variant C5G U16A C29U A40U, the yeast fitness is 0.523.

Take C5G U8C C11A U26C U35C G50C G52A: the yeast fitness was determined as 0.634. The same measure for C5U A14G C29U A37U: not above 0.5; for C5U C11U C62U G68A: not above 0.5; for C5U A14C A21C U53G A57C: not above 0.5. The result for C5U A15G U19A A21U C34U reads not above 0.5.

On to C5G U7G A20G, for which the yeast fitness was not above 0.5.

With C5U A21U C30G G58C, the yeast fitness was not above 0.5. Turning to C5G U19C U35A A43C, the yeast fitness was not above 0.5.

Take C5G U13C C22G C33A: the yeast fitness is 0.635.

For the variant C5G U13A C22G C29G A40U, the yeast fitness is 0.556. On to C5U A40U A42C A65U, for which the yeast fitness was not above 0.5. On to C5G U53C A65C, for which the yeast fitness is not above 0.5. For the variant C5G U19A A45C, the yeast fitness stood at 0.779. On to C5U A42U C55U A69C, for which the yeast fitness is not above 0.5. As to C5U A14C C61U, the yeast fitness was found to be 0.562.

Take C5U A14U C31G G63A: the yeast fitness is 0.575. For C5G U16C C24U, the yeast fitness is not above 0.5. As for C5U A15G U16A A20G U28A C30A C33A A36U, the yeast fitness is not above 0.5. For C5U A20U C61U C62U, the yeast fitness is not above 0.5.

As for C5G U16C G39C A57U, the yeast fitness is not above 0.5. Turning to C5U C11U A36U C49G, the yeast fitness was not above 0.5. Regarding C5U A14G A40G, the yeast fitness is 0.648.

For C5G U16A C29U A40U G52A A65C, the yeast fitness is not above 0.5. As for C5U A40U A42G A57C, the yeast fitness is not above 0.5. Take C5G U16A A43G G63U: the yeast fitness is 0.524. C5G U13C C62U: the yeast fitness stood at 0.602.

In the case of C5U C11U G67C, the yeast fitness stood at 0.659. On to C5U A37C C60U G67A, for which the yeast fitness turned out to be 0.558. The same measure for C5U A20U A45C C60U C61A: not above 0.5; for C5U A20U C30U G63A: not above 0.5. The result for C5U C22G U47C reads 0.687. Take C5U C22G C24G C31U A70C: the yeast fitness was not above 0.5. Regarding C5U A37G U59G G68C, the yeast fitness was not above 0.5. Regarding C5U C11A C24G C27G A36U G38C C60A C66A, the yeast fitness was not above 0.5. For the variant C5G U16A G39A, the yeast fitness is not above 0.5. Take C5U A45G C62U: the yeast fitness came out at 0.994. On to C5U A40G C49U C62U A65G, for which the yeast fitness was not above 0.5. For the variant C5U A43U C49U, the yeast fitness was found to be 0.555.

Regarding C5G U64G C66U, the yeast fitness turned out to be 0.593. The same measure for C5U A15G C22G G41A A45U U47A C62U A69U: not above 0.5. On to C5U A15G C22U A37U A65C, for which the yeast fitness was not above 0.5. Consider C5G U64A, for which the yeast fitness worked out at 0.784. The result for C5U C11U G25A A37G C60G reads not above 0.5; that for C5U C22A G25A C66U, not above 0.5; that for C5G U13C G58C, 0.74. Regarding C5U A21U C62U A70C, the yeast fitness is not above 0.5. C5U A45C G63C: the yeast fitness was not above 0.5.

With C5G U16A C33A A43C, the yeast fitness was not above 0.5.

With C5U C11A C31U C34U, the yeast fitness was not above 0.5. For the variant C5U A20G U35C A37G, the yeast fitness is not above 0.5.

For C5G U13G A20U A37G, the yeast fitness is 0.514. As for C5U A14C A69C, the yeast fitness is not above 0.5. With C5U A15G A42G G58C G68A, the yeast fitness is not above 0.5.

On to C5U A45G A69G, for which the yeast fitness came out at 0.909. The result for C5U C22G U26G A42C reads not above 0.5; that for C5G U13C A21C A70C, not above 0.5.

Regarding C5G U28C C31G C62U, the yeast fitness is not above 0.5. Take C5G U8C A15G C29A G39A: the yeast fitness was not above 0.5. The same measure for C5G U26A A69C: 0.634; for C5U C11U: 0.889. The result for C5U A21G C29U A45U reads 0.538; that for C5U A45U C46G, not above 0.5; that for C5G U26C A70G, 0.632. The result for C5U C11A C34G reads not above 0.5. C5U A14C A21C C33U G56A: the yeast fitness is not above 0.5.

As to C5U A15U G25A C29U C31U C34U, the yeast fitness is not above 0.5. As to C5U A21U A37C C61A A65C, the yeast fitness was not above 0.5. Regarding C5U C11G U13C A15U U32A U35G C55A C61G, the yeast fitness is not above 0.5. On to C5U A37G G56C, for which the yeast fitness was found to be 0.533. Consider C5G U8G C11G, for which the yeast fitness turned out to be 0.509. As for C5U C11U A57U, the yeast fitness was 0.544. The result for C5U A57U G63A reads not above 0.5; that for C5U C11U A69U, 0.734; that for C5G U35C C66U, 0.546.

On to C5U A14G A21U A36U G48C C55U, for which the yeast fitness was determined as 0.627. In the case of C5U A14C C29U C46A, the yeast fitness is not above 0.5.

As for C5U A14C C55A, the yeast fitness was not above 0.5. With C5U C22G C29A C61A, the yeast fitness was not above 0.5. C5G U7C U54A C61U: the yeast fitness was found to be 0.557. Regarding C5U C11A C24G C27G A36U G38C A70C, the yeast fitness was not above 0.5. Turning to C5U A20C G67A, the yeast fitness came out at 1.01. For C5U C22G C24A, the yeast fitness was not above 0.5.

In the case of C5U A20U G56C A65G A70U, the yeast fitness was not above 0.5. Regarding C5G U7C G56A A57U C62G, the yeast fitness was not above 0.5.

For C5U A14C, the yeast fitness was 0.593. In the case of C5G U26A C46U, the yeast fitness worked out at 0.96. As for C5U A14G A65U G67A, the yeast fitness amounted to 0.689. As for C5U A65C G68A, the yeast fitness was found to be 0.681. Turning to C5U A21U C31G A37C C66U, the yeast fitness amounted to 0.51.

As for C5U A20U U26A C49A A57C C62U, the yeast fitness was not above 0.5. For C5U C11U U32G C33A U47A C62U C66G, the yeast fitness is not above 0.5.

C5U A43C: the yeast fitness came out at 0.813. With C5U A21G C27U G41A, the yeast fitness was not above 0.5.

As to C5G U13G, the yeast fitness was 0.703. The result for C5G U35C C49U C61G reads not above 0.5; that for C5G U26G C34G A40C C46U C49G, 0.558; that for C5U A21U G68A, not above 0.5. Turning to C5U C11U A36U C62A, the yeast fitness is not above 0.5.

Take C5G U26G G38C G51C: the yeast fitness was not above 0.5. Regarding C5U A57U C61U, the yeast fitness was determined as 0.59.

With C5G U13A C30U, the yeast fitness worked out at 0.56. Consider C5U A14U C30U G39C, for which the yeast fitness is not above 0.5.

On to C5U C11U U28G A40C, for which the yeast fitness worked out at 1.13. Consider C5U A45U C62G G63A, for which the yeast fitness is not above 0.5. As for C5U A20C U53A, the yeast fitness amounted to 0.544. As for C5U A45C C49U G56A, the yeast fitness worked out at 0.616. On to C5U C11A U26A C29U C30A C31U C60U C61U, for which the yeast fitness is not above 0.5. With C5G U16A A69U, the yeast fitness is not above 0.5.

Regarding C5U A37U A42U A69U, the yeast fitness was not above 0.5. As to C5U A15G C60A A70C, the yeast fitness was not above 0.5. For the variant C5U C11A A43U C66U, the yeast fitness is 0.621.

Regarding C5U A14G A65G, the yeast fitness was found to be 0.69. The same measure for C5U C11G C49U C61A: not above 0.5; for C5U A20C C27U G39A G56A G58C: not above 0.5.

On to C5U A43U C66U, for which the yeast fitness is 0.68.

For C5U A21G A42U G58A, the yeast fitness came to 1.02. In the case of C5U A21G A57C, the yeast fitness was determined as 0.562. In the case of C5U A45U C46G C60A, the yeast fitness is 0.597. On to C5G U35C C49G, for which the yeast fitness was not above 0.5.

In the case of C5U C22G C29G U32C, the yeast fitness is not above 0.5. Turning to C5U C11U C34A, the yeast fitness is 0.558.

As to C5G U8A G41C U47A, the yeast fitness worked out at 0.605.

Regarding C5U A14C A45C A65C, the yeast fitness came out at 0.561. On to C5U A20C A36G, for which the yeast fitness was determined as 0.632.

(Values after the RNAGym collection of RNA variant scans (doi:10.1126/science.aae0568).)
